KDM4C inh: inhibitors of human demethylase GASC-1 KDM4C | GST-KDM4C 2-372, H3K9me3 peptide, LANCE TR-FRET | inhibition, % at 12.5 µM | actives 0.15% (n = 96,000) | Q9H3R0;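 active means mean replicate inhibition above about 25%, with at least 55% of replicates also reaching it, limit read from the data, passing the limit was not always enough; inconclusive means only one of those two conditions met; inactive means neither condition met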
Target sequence (Q9H3R0 2-372 limits assumed): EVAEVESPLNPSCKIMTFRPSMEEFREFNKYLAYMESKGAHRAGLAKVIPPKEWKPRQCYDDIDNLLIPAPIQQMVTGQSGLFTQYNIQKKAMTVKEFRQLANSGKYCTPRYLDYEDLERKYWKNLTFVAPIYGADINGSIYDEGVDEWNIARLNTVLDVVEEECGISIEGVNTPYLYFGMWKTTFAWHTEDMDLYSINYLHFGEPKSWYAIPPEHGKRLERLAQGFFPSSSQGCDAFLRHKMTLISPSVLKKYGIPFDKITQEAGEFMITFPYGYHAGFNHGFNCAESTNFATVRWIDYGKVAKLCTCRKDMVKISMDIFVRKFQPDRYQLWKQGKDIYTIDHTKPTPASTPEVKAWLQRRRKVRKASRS
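System: N-terminal GST-fused human GASC-1 (KDM4C) fragment, residues 2-372 / Amount: 10 nM GST-KDM4C in enzyme reaction / Also added: H3K9me3 peptide with Fe(II)/2OG / Times: 30 min demethylation and 1 h detection at room temperature / Signal: LANCE TR-FRET / Read-out basis: Fall in 671/618 emission ratio as inhibition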
T cruzi growth: blocks T. cruzi growth in NIH3T3 culture. inhibition, % at 8.34 µM. actives 5.9% (n = 77,000). T. cruzi beta-gal in NIH3T3, GalScreen luminescence, 90 h. AID 624255;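 active means mean inhibition above about 93%, with at least 55% of replicates each passing it, limit read from the data, passing the limit was not always enough; inconclusive means only one of those two conditions holds; inactive means neither condition holds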
Pf Dd2 inh: blocks growth of Plasmodium falciparum Dd2 parasites. activity change, % at 10 µM. actives 2.3% (n = 94,000). P. falciparum Dd2 growth, SYBR Green, 72 h; active compounds read low; in the data active means activity change below about -80%; inconclusive means no clear call, values can overlap the other calls
IDH1 R132H inh: blocks human IDH1 R132H reductase activity. O75874. actives 0.18% (n = 70,000). diaphorase/resazurin fluorescence, 60 min. inhibition, % at 10 µM; in the data active means inhibition above about 34%; inconclusive means no clear call, values can overlap the other calls; inactive means below about 11%;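 further: 0% = DMSO and 100% = no enzyme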
Starred values were filed as active, the others as inactive; ? = inconclusive; / = no result shown; ! = a repeat was not active. Most compounds without a hit are left out; they make up all but 5.9% or so of the library.

SMILES | KDM4C inh | T cruzi growth | Pf Dd2 inh | IDH1 R132H inh
CCCN1C[C@@H](C)[C@H](OC)CN(C)C(=O)c2ccc(NC(=O)Nc3c(C)noc3C)cc2OC[C@@H]1C | 0.1 | -21.7 | -5.3 | -0.1
C[C@@H]1CN([C@@H](C)CO)C(=O)c2cccc(N(C)C)c2O[C@@H]1CN(C)C(=O)Nc1cccc2ccccc12 | 1.5 | 63.0 | -83.0* | -2.0
CN(C)C(=O)c1cccc(-c2ccc(C3[C@@H]4CN(Cc5cocn5)C[C@H]3N4)cc2)c1 (some centres not stated) | -1.4 | / | 6.5 | /
COc1ccc(C#Cc2ccc3c(c2)[C@H]2[C@H](CCN2Cc2ccncc2)[C@H](CO)N3)cc1 | -0.7 | / | -93.8* | /
O=C(Nc1cccc(F)c1)N1C[C@H]2[C@@H](c3ccccc31)[C@H](CO)N2C(=O)c1ccccc1F | 0.8 | 48.8 | -59.2 | /
Cc1ccc(S(=O)(=O)N(C)C[C@@H]2OCCCC[C@H](C)Oc3ccc(NS(=O)(=O)c4ccccc4)cc3C(=O)N([C@@H](C)CO)C[C@@H]2C)cc1 | -1.7 | 109.9* | -54.2 | 1.1
COc1cccc(CN2C[C@@H]3N[C@H](C2)C3c2ccc(-c3ccncc3)cc2)c1 (some centres not stated) | -0.5 | / | -88.9*! | /
CO[C@@H]1CN(C)C(=O)c2ccc(NC(=O)c3ccc(-c4ccccc4)cc3)cc2OC[C@@H](C)NC[C@@H]1C | -2.0 | / | -85.5* | /
COc1ccc(NC(=O)Nc2cccc3c2O[C@H](CN(C)C(=O)Nc2cccc4ccccc24)[C@H](C)CN([C@@H](C)CO)C3=O)cc1 | -1.3 | 11.5 | -88.0* | 0.2
COc1cccc(S(=O)(=O)N2CCCCN3[C@@H](CO)[C@@H](c4ccc(C5=CCCCC5)cc4)[C@@H]3C2)c1 | 0.3 | 72.8 | -84.4* | /
Cc1ccc(S(=O)(=O)N(C)C[C@@H]2OCc3ccccc3-c3c(n(C)c4ccccc34)C(=O)N([C@H](C)CO)C[C@H]2C)cc1 | -2.2 | 72.6 | -81.9* | 0.1
C[C@@H]1CCCCO[C@H](CN(C)S(=O)(=O)c2cccs2)[C@H](C)CN([C@@H](C)CO)C(=O)c2cc(NC(=O)Nc3ccc(F)cc3)ccc2O1 | 5.7 | 59.2 | -53.1 | /
COc1ccc(CN(C)C[C@@H]2Oc3c(NC(=O)Nc4ccc(OC)cc4)cccc3C(=O)N([C@H](C)CO)C[C@H]2C)cc1 | 0.0 | -8.8 | -0.7 | -2.9
C[C@H](CO)N1C[C@H](C)[C@@H](CN(C)S(C)(=O)=O)Oc2c(NC(=O)CCCCCC(=O)Nc3ccccc3N)cccc2C1=O | 0.9 | / | 68.2 | 0.1
COc1ccc2c3c(n(C)c2c1)[C@H](CO)N(Cc1cccc(F)c1)CC31CCN(C(=O)Cc2ccccc2)CC1 | -0.7 | / | -82.8* | /
C[C@@H]1CN([C@@H](C)CO)C(=O)c2cc(NC(=O)c3ccccc3)ccc2O[C@@H](C)CCCCO[C@H]1CN(C)S(=O)(=O)c1ccc(F)cc1 | 0.4 | / | ? | 0.4
COCCN(C[C@H]1N[C@H](CO)[C@@H]1c1ccc(-c2cccc(F)c2)cc1)C(C)=O | -0.1 | 86.6 | -10.4 | /
CC(C)C#Cc1ccc2c(c1)O[C@H](CN(C)Cc1ccncc1)[C@@H](C)CN([C@@H](C)CO)S2(=O)=O | -0.2 | 117.1* | -65.3 | 4.6
CN([NH2+][O-])c1cc(O)ccc1O | / | / | / | 69.3*
C[C@@H]1CN([C@H](C)CO)C(=O)c2cccc(NC(=O)CCCCCC(=O)Nc3ccccc3N)c2O[C@@H]1CN(C)C(=O)Nc1ccc2c(c1)OCO2 | -1.0 | / | -82.0* | /
COc1ccc(S(=O)(=O)N(C)C[C@H]2OCCCC[C@H](C)Oc3ccc(NC(=O)CCCN(C)C)cc3C(=O)N([C@H](C)CO)C[C@H]2C)cc1 | 45.3* | 53.6 | -2.6 | /
COc1cccc(S(=O)(=O)N[C@H]2CC[C@@H](CCNC(=O)Cc3ccncc3)O[C@@H]2CO)c1 | 0.0 | 14.7 | 2.0 | -0.4
C[C@@H]1CCCCO[C@@H](CN(C)C(=O)Nc2cccc3ccccc23)[C@@H](C)CN([C@@H](C)CO)C(=O)c2cc(NC(=O)Cc3ccccc3)ccc2O1 | -0.2 | / | -91.9* | -1.3
C[C@@H]1CN([C@@H](C)CO)C(=O)c2cc(NC(=O)Nc3ccccc3)ccc2O[C@H]1CN(C)Cc1ccc2c(c1)OCO2 | 3.8 | -23.7 | -12.0 | /
C[C@H](CO)N1C[C@H](C)[C@@H](CN(C)Cc2ccncc2)Oc2c(NC(=O)c3nc4ccccc4s3)cccc2C1=O | -3.2 | / | -54.9 | 35.4*
SMILES | KDM4C inh | T cruzi growth | Pf Dd2 inh | IDH1 R132H inh
O=C(Nc1cccc(Cl)c1)N1C[C@@H]2[C@H](c3ccccc31)[C@H](CO)N2CC1CCCCC1 | -0.9 | 38.1 | -3.4 | /
O=C(c1cccc(F)c1)N1CCCCN2[C@H](CO)[C@@H](c3ccc(-c4ccc(F)cc4)cc3)[C@H]2C1 | / | 80.2 | 31.2 | /
O=C(c1cccc(F)c1)N1CCCCN2[C@@H](CO)[C@@H](c3ccc(-c4ccncc4)cc3)[C@@H]2C1 | -0.6 | 81.5 | 8.4 | /
C[C@@H]1CN([C@@H](C)CO)C(=O)c2c(c3ccccc3n2C)-c2ccccc2CO[C@@H]1CN(C)Cc1cccc(F)c1 | -2.4 | / | -86.4* | /
Cc1noc(C)c1S(=O)(=O)Nc1ccc2c(c1)C(=O)N([C@@H](C)CO)C[C@@H](C)[C@H](CN(C)S(=O)(=O)c1ccc(Cl)cc1)OCCCC[C@@H](C)O2 | -0.2 | 89.6 | -68.7 | /
C[C@@H]1CN([C@H](C)CO)C(=O)c2cc(C#CCc3ccccc3)cnc2O[C@H]1CN(C)Cc1ccccc1 | 1.3 | / | -65.8 | /
COc1ccccc1C#Cc1ccc2c(c1)O[C@@H](CN(C)Cc1cncnc1)[C@@H](C)CN([C@@H](C)CO)S2(=O)=O | -1.6 | 66.8 | -63.8 | -20.1
C[C@H]1CN([C@@H](C)CO)C(=O)Cc2cc(NC(=O)C3CCCCC3)ccc2O[C@H]1CN(C)S(=O)(=O)c1cccs1 | -2.7 | 31.7 | -13.5 | 0.2
C[C@H]1CN([C@@H](C)CO)C(=O)c2c(c3ccccc3n2C)-c2ccccc2CO[C@@H]1CN(C)Cc1ccc(Cl)c(Cl)c1 | -10.8 | / | -87.7* | /
COc1ccc(-c2ccc(C3[C@@H]4CN(Cc5cc(OC)cc(OC)c5)C[C@H]3N4)cc2)cc1 (some centres not stated) | 1.3 | / | -87.5*! | /
COc1ccc(S(=O)(=O)Nc2ccc3c(c2)C(=O)N([C@H](C)CO)C[C@@H](C)[C@H](CN(C)Cc2ccc(Cl)c(Cl)c2)OCCCC[C@@H](C)O3)cc1 | -0.2 | 23.2 | -91.1* | /
CC(C)NC(=O)Nc1cccc2c1O[C@H](CN(C)Cc1ccc(C(=O)Nc3ccccc3N)cc1)[C@H](C)CN([C@@H](C)CO)C2=O | -1.3 | / | -83.8* | 3.9
COc1ccc(NC(=O)Nc2ccc3c(c2)C(=O)N([C@H](C)CO)C[C@@H](C)[C@H](CN(C)S(=O)(=O)c2ccc(C)cc2)OCCCC[C@H](C)O3)cc1 | 0.5 | 72.5 | -66.6 | 1.0
CN(C)CCCNC(=O)C[C@@H]1CC[C@H]2[C@@H](COc3ccc(NC(=O)c4ccc5c(c4)OCO5)cc3C(=O)N2C)O1 | 6.2 | -7.3 | -3.0 | /
COc1ccc(S(=O)(=O)Nc2ccc3c(c2)C(=O)N([C@H](C)CO)C[C@@H](C)[C@H](CN(C)C(=O)Nc2ccc(C(F)(F)F)cc2)OCCCC[C@@H](C)O3)cc1 | -2.5 | 58.6 | -50.9 | -7.2
C[C@@H]1CN([C@H](C)CO)C(=O)c2cccc(NC(=O)Nc3cccc4ccccc34)c2O[C@@H]1CN(C)Cc1ccc(C(=O)Nc2ccccc2N)cc1 | 12.5 | / | -92.5* | 0.1
C[C@@H]1CCCCO[C@H](CN(C)CC2CCCCC2)[C@@H](C)CN([C@H](C)CO)C(=O)c2cc(NC(=O)Cc3ccccc3)ccc2O1 | 3.3 | 43.7 | -83.5* | /
O=C(c1cccnc1)N1CCCCN2[C@H](CO)[C@@H](c3ccc(C#Cc4ccccn4)cc3)[C@H]2C1 | -0.3 | 37.6 | 33.7 | /

Screens from PubChem.
